Data reported in PubChem BioAssay.
Activity calls are given as the source filed them.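 How the source made its calls, unless noted: active means viability at or under a set limit in both replicates, limit being median viability minus 3 SD (cut at about 48% in these data, passing the limit was not always enough); inconclusive means at or under the limit in just one replicate; inactive means at or above the limit in both replicates.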

What was measured:
[1] = reducers of endogenous Her2 protein level, primary screen, SKBR3 breast tumor cells, AlphaScreen, ATP viability (AID 461;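 active means Her2 level under about 52% in both replicate screens, with viability over 70% of control, limit read from the data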;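 on Her2 level: lower value means less Her2 protein in the cells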;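 on viability: percent of carrier control wells set as 100% viability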); settings: 18-24 h, measured here: SKBR3 viability, ATP luminescence, at 10 µM
[2] = biological target: Receptor tyrosine-protein kinase erbB-2 (Homo sapiens) (UniProt P04626); assay: as above; settings: 18-24 h, at 10 µM, stronger effect = lower value
[3] = SK-BR-3 cell growth inhibitors, pilot screen, 24 h, human (AID 572;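 active means viability at or below 10% of carrier control in both of two separate runs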;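 further: compound exposure lasted between 18 and 24 h rather than exactly 24 h; 100% = carrier-treated control wells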); settings: SK-BR-3 viability, CellTiter-Glo luminescence, at 10 µM, stronger effect = lower value
[4] = HUVEC growth inhibition – cell-based, human, primary screen (AID 575;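 active means viability at or below 30% in both replicate assays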;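 further: 100% = median of untreated cell wells with 0.1% DMSO on each plate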); settings: HUVEC proliferation, CellTiter-Glo luminescence, 72 h; at 10 µM; stronger effect = lower value
Summary of the method: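 Test system: primary human umbilical vein endothelial cells; medium: endothelial basal medium with 2% FBS plus growth supplements; dosing: 10 µM compound only; times: 72 h treatment at 37 °C; signal: CTG luminescence; read-out: % viability relative to median vehicle-well signal on each plate; control set: vehicle and MePR control wells; plate: 384-well, collagen-coated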

[5] = growth inhibitors of H69AR lung tumor, primary screen, human, duplicate replicates (AID 580); settings: H69AR lung tumor cells viability, ATP luminescence, 72 h; at 10 µM; stronger effect = lower value;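 further: 100% = mean luminescence of untreated wells and 0% = no signal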
[6] = reversal of MRP1-mediated doxorubicin resistance, pilot screen, H69AR cells, doxorubicin co-treatment (AID 601;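 active means viability loss from added drug above about 55%, and viability with drug at most 40%, in both replicates, limit read from the data, passing the limit was not always enough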); settings: CellTiter-Glo, 72 h, at 10 µM; for differential viability (reversal): stronger effect = higher value
[7] = 384-well plate pilot, post-Golgi transport modulator project, inhibition of yeast transport mutant growth (AID 636; in the data active means inhibition above about 31%); settings: absorbance 615 nm, about 18 h, stronger effect = higher value
[8] = growth suppression of yeast trafficking mutant, preliminary HTS, modulators of trafficking downstream of Golgi apparatus project, 1536-format plate, OD 615 nm (AID 637; in the data active means inhibition above about 30%); settings: yeast transport mutant growth, absorbance 615 nm, 18 h; stronger effect = higher value
[9] = H69AR cells + 2 uM doxorubicin, measured here: viability with 2 uM doxorubicin, stronger effect = lower value
[10] = H69AR cells, compound alone cytotoxicity

Chain of Receptor tyrosine-protein kinase erbB-2 (Homo sapiens) (P04626 whole entry, looked up): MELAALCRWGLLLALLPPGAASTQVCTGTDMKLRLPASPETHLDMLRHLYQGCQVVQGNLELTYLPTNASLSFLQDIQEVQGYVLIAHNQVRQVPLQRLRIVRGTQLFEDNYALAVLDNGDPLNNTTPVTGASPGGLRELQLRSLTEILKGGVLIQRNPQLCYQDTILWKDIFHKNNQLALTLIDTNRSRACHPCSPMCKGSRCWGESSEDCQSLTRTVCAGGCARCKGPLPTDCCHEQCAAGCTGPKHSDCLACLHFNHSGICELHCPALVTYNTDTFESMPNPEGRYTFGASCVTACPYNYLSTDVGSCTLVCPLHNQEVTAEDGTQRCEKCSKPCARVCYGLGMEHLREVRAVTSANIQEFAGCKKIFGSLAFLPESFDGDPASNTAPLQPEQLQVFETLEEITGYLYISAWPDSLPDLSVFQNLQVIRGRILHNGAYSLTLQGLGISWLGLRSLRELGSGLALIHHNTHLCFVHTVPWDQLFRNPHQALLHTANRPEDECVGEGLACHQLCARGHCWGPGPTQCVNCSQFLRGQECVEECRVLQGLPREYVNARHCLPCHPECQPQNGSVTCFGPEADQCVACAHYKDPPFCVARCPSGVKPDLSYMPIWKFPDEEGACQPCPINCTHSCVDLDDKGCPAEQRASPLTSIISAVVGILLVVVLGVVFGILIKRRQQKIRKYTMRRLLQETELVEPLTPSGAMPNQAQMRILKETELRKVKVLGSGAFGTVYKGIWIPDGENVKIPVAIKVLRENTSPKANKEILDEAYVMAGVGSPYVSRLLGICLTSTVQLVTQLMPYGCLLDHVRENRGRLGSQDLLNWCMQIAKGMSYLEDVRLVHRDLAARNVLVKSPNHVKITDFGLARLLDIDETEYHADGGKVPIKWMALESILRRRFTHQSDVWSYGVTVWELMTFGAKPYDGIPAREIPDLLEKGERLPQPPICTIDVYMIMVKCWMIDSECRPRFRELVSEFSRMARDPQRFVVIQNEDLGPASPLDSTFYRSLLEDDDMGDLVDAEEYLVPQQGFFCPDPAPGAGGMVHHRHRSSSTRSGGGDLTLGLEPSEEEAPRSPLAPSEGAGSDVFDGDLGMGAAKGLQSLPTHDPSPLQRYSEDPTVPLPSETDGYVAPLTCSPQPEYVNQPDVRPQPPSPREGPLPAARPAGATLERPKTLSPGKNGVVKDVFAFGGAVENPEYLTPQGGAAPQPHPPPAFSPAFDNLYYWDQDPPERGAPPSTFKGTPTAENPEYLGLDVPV

Row | SMILES | viability [1] | Her2 level [2] | viability [3] | viability [4] | viability [5] | differential viability (reversal) ([6]; H69AR cells + 2 uM doxorubicin) | viability [6, 9] | viability [6, 10] | inhibition [7] | inhibition [8]
1 | O=C(/C=N/O)NCc1ccncc1 | 100% | 94.5% (inactive) | 100% (inactive) | 102% (inactive) | 108% (inactive) | 7.88% (inactive) | 100% | 108% | -1.43% (inactive) | -3.81% (inactive)
2 | c1ccc(Nc2ccccc2Nc2ccccn2)nc1 | 138% | 108% (inactive) | 138% (inactive) | 95.8% (inactive) | 91.7% (inactive) | -7.51% (inactive) | 99.2% | 91.7% | -3.33% (inactive) | 5.08% (inactive)
3 | O=C(CSc1nnc(-c2ccco2)c(-c2ccco2)n1)Nc1ccccc1 | 102% | 64% (inactive) | 102% (inactive) | 89.2% (inactive) | 77.6% (inactive) | -12.2% (inactive) | 89.8% | 77.6% | 2.63% (inactive) | 9.03% (inactive)
4 | O=C(CSc1ncnc2c1oc1ccccc12)NCc1ccco1 | 140% | 60% (inactive) | 140% (inactive) | 83.7% (inactive) | 76.4% (inactive) | -5.7% (inactive) | 82.1% | 76.4% | -6.27% (inactive) | 2.62% (inactive)
5 | COCCNC(=O)C(c1cccc(OC)c1)N(Cc1cccs1)C(=O)Cn1nnc2ccccc21 (stereo not given) | 110% | 82% (inactive) | 110% (inactive) | 105% (inactive) | 99.2% (inactive) | 4.64% (inactive) | 94.5% | 99.2% | -3.6% (inactive) | 1.48% (inactive)
6 | O=C(NCCO)c1cccc2c1C(=O)c1ccccc1-2 | 97.5% | 95.5% (inactive) | 97.5% (inactive) | 98.4% (inactive) | 101% (inactive) | 15.4% (inactive) | 85.8% | 101% | -6.4% (inactive) | -1.48% (inactive)
7 | O=C(CN1C(=O)C2C3C=CC(C3)C2C1=O)NCc1ccc2c(c1)OCO2 (stereo not given) | 102% | 109% (inactive) | 102% (inactive) | 97.9% (inactive) | 98.2% (inactive) | 8.13% (inactive) | 90.1% | 98.2% | -1.43% (inactive) | -7.78% (inactive)
8 | Cc1cc(C)nc(SCC(=O)Nc2ccc(S(=O)(=O)Nc3nccs3)cc2)n1 | 110% | 107% (inactive) | 110% (inactive) | 97.4% (inactive) | 95.7% (inactive) | 4.67% (inactive) | 91% | 95.7% | -1.76% (inactive) | 5.9% (inactive)
9 | Cc1noc(C)c1C(=O)OCC(=O)Nc1ccccc1C(=O)NC(C)c1ccccc1 (stereo not given) | 90.5% | 86% (inactive) | 90.5% (inactive) | 70.5% (inactive) | 87.2% (inactive) | -6.91% (inactive) | 94.1% | 87.2% | -4.93% (inactive) | 6.72% (inactive)
10 | O=C(c1ccco1)N1CCN(/C(=N/S(=O)(=O)c2cccs2)c2ccccc2Cl)CC1 | 77% | 81% (inactive) | 77% (inactive) | 88.7% (inactive) | 93.1% (inactive) | 0.85% (inactive) | 92.3% | 93.1% | -4.73% (inactive) | -3.77% (inactive)
11 | CCN(CC)CCOC(=O)c1c(C)oc2ccc(O)cc12 | 102% | 109% (inactive) | 102% (inactive) | 89.7% (inactive) | 95% (inactive) | 3.9% (inactive) | 91.1% | 95% | -0.53% (inactive) | -6.94% (inactive)
12 | O=C(Nc1ccc(N2CCOCC2)cc1)c1cc2ccccc2o1 | 99.5% | 117% (inactive) | 99.5% (inactive) | 109% (inactive) | 85.7% (inactive) | 3.15% (inactive) | 82.6% | 85.7% | -0.26% (inactive) | -10.8% (inactive)
13 | Cc1cccn2cc(-c3ccccc3)nc12 | 78% | 77% (inactive) | 78% (inactive) | 79.2% (inactive) | 91.5% (inactive) | 11.1% (inactive) | 80.3% | 91.5% | -1.45% (inactive) | 2.55% (inactive)
14 | CCOC(=O)C1CCN(c2nc3ccccc3nc2C(C#N)C(=O)OCCOC)CC1 (stereo not given) | 97% | 98% (inactive) | 97% (inactive) | 78.3% (inactive) | 79.4% (inactive) | 27.7% (inactive) | 51.7% | 79.4% | -6.71% (inactive) | 0.16% (inactive)
